# Experimental data taken from ChEMBL document CHEMBL5321236, “Fluoro-labelled sp2-iminoglycolipids with immunomodulatory properties” (Eur J Med Chem, 2023).
# Active and inactive are the calls of the source. The calls are words filed in the database; no cut-off is given here.
# How the values were obtained:
# SW1573 [1] = assay: Growth inhibition of human SW1573 cells measured after 48 hrs by SRB colorimetric assay; format: functional
# Method in brief: (§1)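 NCI-based protocol with sulforhodamine B read-out. Seeded 2500 (A549, HBL-100, HeLa, SW1573), 5000 (T-47D, WiDr, SW1573/P-gp) or 7000 (BJ-hTERT) cells/well. Exposed 48 h to serial decimal dilutions, 0.001–100 μM, from 40 mM DMSO stock. GI50 by NCI formulas; mean of three or more experiments ± SD.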
# SW1573 [2] = assay: Induction of morphological changes in human SW1573 cells assessed as formation of apoptotic bodies at 20 uM measured after 5 hrs by microscopy based analysis; format: functional, cell-based
# Method in brief: (§2)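 HeLa and SW1573 seeded at 100,000 cells/dish. After 24 h, medium switched to phenol-red-free RPMI 1640 and 20 μM added. Label-free holotomographic 3D live imaging of a 236 × 236 μm field, 10–20 cells initially, every 3 min for 15 h. Average dry mass density measured per cell at each cycle; morphology scored against untreated cells.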
# SW1573 [3] = assay: Induction of morphological changes in human SW1573 cells assessed as increase in average dry mass density at 20 uM measured after 15 hrs by imaging based analysis; format: functional, cell-based; method in brief: as §2
# HBL-100 = assay: Growth inhibition of human HBL-100 cells measured after 48 hrs by SRB colorimetric assay; format: functional; method in brief: as §1
# SW1573 [4] = assay: Induction of morphological changes in human SW1573 cells assessed as decrease in cell volume at 20 uM measured after 5 hrs by microscopy based analysis; format: functional; method in brief: as §2
# HeLa [5] = assay: Induction of morphological changes in human HeLa cells assessed as production of filmy bubbles at 20 uM measured after 12 hrs by imaging based analysis; format: functional, cell-based; method in brief: as §2
# HeLa [6] = assay: Induction of morphological changes in human HeLa cells assessed as decrease in cell volume at 20 uM measured after 5 hrs by microscopy based analysis; format: functional; method in brief: as §2
# HeLa [7] = assay: Inhibition of colony formation in human HeLa cells assessed as reduction in number of colonies at GI50 concentration measured after 7 days by crystal violet staining based analysis; format: functional, cell-based; conditions: time 7.0 day
# Method in brief: (§3)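 HeLa and SW1573 seeded at 400 cells/well, dosed next day at GI50/3 and GI50 for the given line. Exposed seven days, fixed in methanol, stained with 0.5% w/v crystal violet. Colonies counted by automatic image segmentation.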
# HeLa [8] = assay: Growth inhibition of human HeLa cells measured after 48 hrs by SRB colorimetric assay; format: functional; method in brief: as §1
# HeLa [9] = assay: Inhibition of colony formation in human HeLa cells assessed as reduction in number of colonies at one third of GI50 concentration measured after 7 days by crystal violet staining based analysis; format: functional, cell-based; conditions: time 7.0 day; method in brief: as §3
# HeLa [10] = assay: Induction of morphological changes in human HeLa cells assessed as cell shrinkage at 20 uM measured after 5 hrs by microscopy based analysis; format: functional; method in brief: as §2
# HeLa [11] = assay: Induction of morphological changes in human HeLa cells assessed as membrane rupture at 20 uM measured after 12 hrs by imaging based analysis; format: functional, cell-based; method in brief: as §2
# BV-2 [12] = assay: Antiinflammatory activity in mouse BV-2 cells assessed as restoration of […] expression level at 10 uM incubated for 24 hrs with LPS stimulation by qRT-PCR analysis; format: functional, cell-based
# Method in brief: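 Bv.2 microglia stimulated with LPS 200 ng/mL with or without compound at 10 μM for 24 h. Arg1 mRNA measured by qRT-PCR, Actinb as housekeeping gene, 2^-ΔΔCT method, fold change relative to basal. n ≥ 4 independent experiments in triplicate.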
# SW1573 [13] = assay: Inhibition of colony formation in human SW1573 cells assessed as reduction in number of colonies at GI50 concentration measured after 7 days by crystal violet staining based analysis; format: functional, cell-based; conditions: time 7.0 day; method in brief: as §3
# SW1573 [14] = assay: Induction of apoptosis in human SW1573 cells assessed as membrane blebbing at 20 uM measured upto 15 hrs by microscopy based analysis; format: functional, cell-based; method in brief: as §2
# BV-2 [15] = assay: Antiinflammatory activity in mouse BV-2 cells assessed as reduction of LPS induced nitrites at 10 uM preincubated for 3 hrs followed by LPS stimulation and measured after 24 hrs by Griess method; format: functional, cell-based; conditions: time 27.0 hrs
# Method in brief: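 Bv.2 microglia at 70% confluence, pre-treated 3 h at 10 μM in serum-free medium, then LPS 200 ng/mL for 24 h. Nitrite in the medium measured by Griess (1% sulphanilamide, 0.1% NEDA in acid), absorbance 548 nm, expressed as fold change over basal. n ≥ 4 independent experiments in triplicate, mean ± SEM.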
# SW1573 [16] = assay: Induction of morphological changes in human SW1573 cells assessed as cell shrinkage at 20 uM measured after 5 hrs by microscopy based analysis; format: functional; method in brief: as §2
compound,measurement,setting,value
CCCCCCCCCCCCS(=O)(=O)[C@@H]1[C@H](F)[C@@H](O)[C@H](O)[C@H]2COC(=O)N21,GI50,SW1573 [1],9.1 µM
same,Activity,SW1573 [2],Active
same,Activity,SW1573 [3],Active
same,GI50,HBL-100,19 µM
same,Activity,SW1573 [4],Active
same,Activity,HeLa [5],Active
same,Activity,HeLa [6],Active
same,inhibition,HeLa [7],Active
same,GI50,HeLa [8],4.5 µM
same,inhibition,HeLa [9],Active
same,Activity,HeLa [10],Active
same,Activity,HeLa [11],Active
same,Activity,BV-2 [12],Active
same,inhibition,SW1573 [13],Active
same,Activity,SW1573 [14],inactive
same,Activity,BV-2 [15],Active
same,Activity,SW1573 [16],Active
